ChEMBL document CHEMBL1938283, “Novel diamino imidazole and pyrrole-containing polyamides: Synthesis and DNA binding studies of mono- and diamino-phenyl-ImPy*Im polyamides designed to target 5'-ACGCGT-3'” (Bioorg Med Chem, 2012)
Activity calls are given as the source filed them. No cut-off for these calls is given here.

How the values were obtained:
Nucleic Acid [1] = assay: Binding affinity to 5'-AAATTT-3' DNA assessed as macroscopic binding constant K1 by surface plasmon resonance-biosensor method; type: nucleic-acid assay
Procedure, shortened: (§1)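 SPR biosensor at 25 °C. 5'-biotinylated DNA hairpins, about 400 RU, were captured on streptavidin chips, with one blank flow cell as reference. Running buffer was 0.01 M cacodylic acid pH 6.25, 0.1 M NaCl, 1 mM EDTA, 0.005% P20. Known polyamide concentrations were injected and fitted to one- or two-site models to give K1 and K2.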

Nucleic Acid [2] = assay: Binding affinity to 5'-ACGCGT-3' DNA assessed as change in melting temperature at 1:3 of DNA/compound ratio by spectrophotometry; type: nucleic-acid assay
Procedure, shortened: (§2)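 UV thermal melt (Cary spectrophotometer) of each duplex, 1 µM DNA with 3 µM polyamide, in 10 mM phosphate buffer with 12.5 mM NaCl, 1 mM EDTA, pH 6.2. ΔTM is the melting temperature of the DNA–polyamide complex minus that of duplex DNA alone.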

Nucleic Acid [3] = assay: Binding affinity to 5'-AAATTT-3' DNA assessed as change in melting temperature at 1:3 of DNA/compound ratio by spectrophotometry; type: nucleic-acid assay; procedure, shortened: as §2
Nucleic Acid [4] = assay: Binding affinity to 5'-ACGCGT-3' DNA assessed as macroscopic binding constant K1 by surface plasmon resonance-biosensor method; type: nucleic-acid assay; procedure, shortened: as §1
Nucleic Acid [5] = assay: Binding affinity to 5'-ACGCGT-3' sequence in 125 bp 5'-[32P]-radiolabeled DNA at 0.05 uM after 30 mins by DNase1 footprinting analysis; type: nucleic-acid assay
Procedure, shortened: (§3)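 A 125 bp radiolabeled PCR fragment was incubated 30 min at room temperature with polyamide in 10 mM Tris, 10 mM NaCl, pH 7. DNase I (0.02 U, with Mg2+/Mn2+, pH 8.0) then cleaved for 3 min, stopped by freezing on dry ice. Products were resolved on a denaturing 10% polyacrylamide urea gel and read by autoradiography.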

Nucleic Acid [6] = assay: Binding affinity to 5'-AAATTT-3' DNA; type: nucleic-acid assay
Nucleic Acid [7] = assay: Binding affinity to 5'-ACGCGT-3' sequence in 125 bp 5'-[32P]-radiolabeled DNA at 0.5 uM after 30 mins by DNase1 footprinting analysis; type: nucleic-acid assay; procedure, shortened: as §3
Nucleic Acid [8] = assay: Binding affinity to DNA minor-groove 5'-ACGCGT-3' sequence; type: nucleic-acid assay
Nucleic Acid [9] = assay: Binding affinity to DNA minor-groove 5'-ACCGGT-3' sequence; type: nucleic-acid assay
[10] = Solubility of the compound in water; type: physicochemical; conditions: buffer
Nucleic Acid [11] = assay: Binding affinity to 5'-ACGCGT-3' DNA at 9:500 of DNA/compound ratio by CD spectral analysis; type: nucleic-acid assay
Nucleic Acid [12] = assay: Binding affinity to 5'-ACGCGT-3' DNA at 30:80 of DNA/compound ratio by isothermal titration calorimetry; type: nucleic-acid assay
Procedure, shortened: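 ITC by the model-free method at 25 °C in 0.01 M cacodylic acid. Polyamide at 80 µM was injected into 30 µM DNA in 30 × 10 µL injections, every 300 s after a 300 s delay, up to a mole ratio of about 0.6:1. Integrated heats were corrected for nonspecific heats including dilution, and normalized ΔH was fitted linearly against mole ratio.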

Nucleic Acid [13] = assay: Binding affinity to 5'-ACACGT-3' sequence in 125 bp 5'-[32P]-radiolabeled DNA at 100 uM after 30 mins by DNase1 footprinting analysis; type: nucleic-acid assay; procedure, shortened: as §3
Nucleic Acid [14] = assay: Binding affinity to 5'-ACGCGT-3' DNA by surface plasmon resonance-biosensor method; type: nucleic-acid assay; procedure, shortened: as §1
Nucleic Acid [15] = assay: Binding affinity to 5'-AAATTT-3' DNA by surface plasmon resonance-biosensor method; type: nucleic-acid assay; procedure, shortened: as §1
Nucleic Acid [16] = assay: Binding affinity to 5'-AGCGCT-3' sequence in 125 bp 5'-[32P]-radiolabeled DNA at 100 uM after 30 mins by DNase1 footprinting analysis; type: nucleic-acid assay; procedure, shortened: as §3
Nucleic Acid [17] = assay: Binding affinity to DNA minor-groove 5'-ACGCGT-3' sequence at 9:500 of DNA/compound ratio by CD spectral analysis; type: nucleic-acid assay
Nucleic Acid [18] = assay: Binding affinity to 5'-ACACTT-3' DNA assessed as change in melting temperature at 1:3 of DNA/compound ratio by spectrophotometry; type: nucleic-acid assay; procedure, shortened: as §2
Nucleic Acid [19] = assay: Binding affinity to 5'-ACGCGT-3' sequence in 125 bp 5'-[32P]-radiolabeled DNA at 20 uM after 30 mins by DNase1 footprinting analysis; type: nucleic-acid assay; procedure, shortened: as §3
Nucleic Acid [20] = assay: Binding affinity to 5'-AAGCTA-3' DNA assessed as macroscopic binding constant K2 by surface plasmon resonance-biosensor method; type: nucleic-acid assay; procedure, shortened: as §1
Nucleic Acid [21] = assay: Binding affinity to 5'-AAGCTA-3' DNA assessed as macroscopic binding constant K1 by surface plasmon resonance-biosensor method; type: nucleic-acid assay; procedure, shortened: as §1
Nucleic Acid [22] = assay: Binding affinity to 5'-ACGCGT-3' DNA assessed as macroscopic binding constant K2 by surface plasmon resonance-biosensor method; type: nucleic-acid assay; procedure, shortened: as §1
Nucleic Acid [23] = assay: Binding affinity to 5'-AAGCTA-3' DNA by surface plasmon resonance-biosensor method; type: nucleic-acid assay; procedure, shortened: as §1
Nucleic Acid [24] = assay: Binding affinity to 5'-ACCGGT-3' sequence in 125 bp 5'-[32P]-radiolabeled DNA at 100 uM after 30 mins by DNase1 footprinting analysis; type: nucleic-acid assay; procedure, shortened: as §3
Nucleic Acid [25] = assay: Binding affinity to 5'-ACACTT-3' DNA at 9:500 of DNA/compound ratio by CD spectral analysis; type: nucleic-acid assay
Nucleic Acid [26] = assay: Binding affinity to 5'-AAATTT-3' DNA at 9:500 of DNA/compound ratio by CD spectral analysis; type: nucleic-acid assay

ΔTm (Nucleic Acid [2]) [°C]	ΔTm (Nucleic Acid [3]) [°C]	K (Nucleic Acid [4])	Activity (Nucleic Acid [7])	Activity (Nucleic Acid [11])	Activity (Nucleic Acid [12])	Kb (Nucleic Acid [14])	Activity (Nucleic Acid [15])	Activity (Nucleic Acid [17])	ΔTm (Nucleic Acid [18]) [°C]	K (Nucleic Acid [20])	K (Nucleic Acid [21]) [×10⁵ /M]	K (Nucleic Acid [22]) [×10⁸ /M]	Kb (Nucleic Acid [23])	SMILES	other results
9	1	1.9 ×10⁸ /M	Active											CN(C)CCNC(=O)c1nc(NC(=O)c2cc(NC(=O)c3nc(NC=O)cn3C)cn2C)cn1C	K (Nucleic Acid [1]): 5.3 ×10⁴ /M; Activity (Nucleic Acid [5]): Active; K (Nucleic Acid [6]): 5.3 ×10⁴ /M; K (Nucleic Acid [8]): 1.9 ×10⁸ /M; K (Nucleic Acid [9]): 2.2 ×10⁵ /M
														CN(C)CCNC(=O)c1nc(NC(=O)c2cc(NC(=O)c3nc(NC=O)cn3C)cn2CCCN)cn1C.Cl	solubility [10]: soluble
9	0	6.1 ×10⁴ /M		Active	Active	4.8 ×10⁶ /M	inactive	Active	0	2.8 ×10⁵ /M	2.3	3.7	2.5 ×10⁵ /M	CN(C)CCNC(=O)c1nc(NC(=O)c2cc(NC(=O)c3nc(NC(=O)c4ccccc4)cn3C)cn2C)cn1C	Activity (Nucleic Acid [13]): inactive; Activity (Nucleic Acid [16]): inactive; Activity (Nucleic Acid [19]): Active; Activity (Nucleic Acid [24]): inactive
> 25	7.6	8.7 ×10⁵ /M	Active	Active	Active	1.5 ×10⁷ /M	inactive	Active	0	1.2 ×10⁷ /M	2.9	2.7	2.1 ×10⁶ /M	CN(C)CCNC(=O)c1nc(NC(=O)c2cc(NC(=O)c3nc(NC(=O)c4ccccc4)cn3C)cn2CCCN)cn1C	Activity (Nucleic Acid [25]): Active; Activity (Nucleic Acid [26]): Active
